Series [1] can be described thus: Permeability from apical to basolateral side of dog MDCK2 cell monolayer assessed as intact drug level in basolateral compartment after 6 hrs. Conditions: mdck-ii. Type of series: ADME, cell-based, Canis lupus familiaris. In short, it runs like this: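 MDCK-2 monolayers were grown in DMEM with 10% FBS, seeded at 5 × 10⁵ cells/cm² on 24-mm Transwell inserts, and used at TER 100-300 Ω·cm² (10-20 days). Apical dosing was formally 30-50 µM compound in HBSS with 0.1% DMSO. After 6 h, basolateral solution was analysed by HPLC-UV at 300/370 nm and quantified against standard curves (quantification limit 0.2 µM).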

Series [2] in a line: Solubility in Hanks balanced salt solution at 1 mg after 24 hrs. Type of series: physicochemical.
Series [3] is described as follows: Chemical stability assessed as half life of hydrolysis. In kind it is physicochemical. In short, it runs like this:
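UV-vis spectra (190-500 nm) followed in PBS (20 mM, pH 7.0, ionic strength 0.1 M with KCl)/CH₃CN 1:1 at 25 °C. The reaction was started by adding substrate freshly dissolved in acetonitrile, to a final (3-8) × 10^-5 M. Observed first- and second-step hydrolysis rate constants came from fitting the spectral data to a kinetic equation, and half-life was derived from them.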

A short description of series [4]: Permeability from apical to basolateral side of dog MDCK1 cell monolayer assessed as intact drug level in basolateral compartment after 6 hrs. In kind it is ADME, cell-based, Canis lupus familiaris. Particulars: mdck1, 6 h. In outline: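 MDCK-1 cells in DMEM with 10% FBS were seeded at 3 × 10⁵ cells/cm² on 24-mm Transwell inserts and used at TER ~10-15 kΩ·cm² (10-20 days). Compound was applied apically at formally 30-50 µM in HBSS with 0.1% DMSO. Basolateral fluid was taken at 6 h and quantified by HPLC-UV (300/370 nm) against standard curves; quantification limit 0.2 µM.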

For another series, the system named is Caco-2. The series can be described thus: Permeability from apical to basolateral side of human Caco-2 cell monolayer assessed as intact drug level in basolateral compartment after 6 hrs. Type of series: ADME, cell-based. Particulars: caco-2, 6 h. In short, it runs like this:
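Caco-2 cells were cultured in DMEM with 10% FBS, seeded at 3 × 10⁵ cells/cm² on 24-mm Transwell inserts, and tested at TER 1.5-2 kΩ·cm² (10-20 days). Compound at formally 30-50 µM in HBSS with 0.1% DMSO was placed apically. Basolateral content at 6 h was measured by HPLC-UV (300/370 nm) against standard curves; quantification limit 0.2 µM.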
(Caco-2 cells form a polarised layer with tight junctions and transporters.)

As for `CC(=O)Oc1cc(OC(C)=O)c2c(=O)c(OC(C)=O)c(-c3ccc(OC(C)=O)c(OC(C)=O)c3)oc2c1`, the Activity in series [1] is listed as 0.5%. For the same compound, the solubility (in general, the concentration that dissolves in the medium under given conditions) at 24 h in series [2] was 1.1 µM.

As to `CC(=O)Oc1cc(OC(C)=O)c2c(=O)c(OC(C)=O)c(-c3ccc(OC(C)=O)c(OC(=O)[C@@H](C)NC(=O)OC(C)(C)C)c3)oc2c1`, in series [2], the solubility at 24 h was found to be 12 µM.

With `CC(=O)Oc1cc(OC(C)=O)c2c(=O)c(OC(C)=O)c(-c3ccc(OC(C)=O)c(OC(=O)c4ccc(NC(=O)OC(C)(C)C)cc4)c3)oc2c1`, in series [2], the solubility at 24 h worked out at 0.4 µM.

`CC(C)(C)OC(=O)NCCCC(=O)Oc1cc(-c2oc3cc(O)cc(O)c3c(=O)c2O)ccc1O`: in series [3], the t1/2 was 2.08 h.

As to `CC(C)(C)OC(=O)NCCCCCC(=O)Oc1cc(-c2oc3cc(O)cc(O)c3c(=O)c2O)ccc1O`, the t1/2 in series [3] amounted to 3.67 h.

As to `CC(C)(C)OC(=O)N[C@H]1CC[C@@H](C(=O)Oc2cc(-c3oc4cc(O)cc(O)c4c(=O)c3O)ccc2O)CC1`, the t1/2 in series [3] came out at 3.31 h.

Take `CC(C)(C)OC(=O)Nc1ccc(C(=O)Oc2cc(-c3oc4cc(O)cc(O)c4c(=O)c3O)ccc2O)cc1`: in series [2], the solubility at 24 h worked out at 0.4 µM.

For `CC(=O)Oc1cc(OC(C)=O)c2c(=O)c(OC(C)=O)c(-c3ccc(OC(C)=O)c(OC(=O)CCCNC(=O)OC(C)(C)C)c3)oc2c1`, the solubility at 24 h in series [2] worked out at 2.5 µM.

`Nc1ccc(C(=O)Oc2cc(-c3oc4cc(O)cc(O)c4c(=O)c3O)ccc2O)cc1`: the solubility at 24 h in series [2] was 1.5 µM.

As for `CC(=O)Oc1cc(OC(C)=O)c2c(=O)c(OC(C)=O)c(-c3ccc(OC(C)=O)c(OC(=O)c4ccc(N)cc4)c3)oc2c1`, in series [2], the solubility at 24 h amounted to 1 µM.

`CC(=O)Oc1cc(OC(C)=O)c2c(=O)c(OC(C)=O)c(-c3ccc(OC(C)=O)c(OC(=O)CCCCCNC(=O)OC(C)(C)C)c3)oc2c1`: in series [2], the solubility at 24 h turned out to be 3.9 µM.

In the case of `CC(=O)Oc1cc(OC(C)=O)c2c(=O)c(OC(C)=O)c(-c3ccc(OC(C)=O)c(OC(=O)[C@H]4CC[C@@H](NC(=O)OC(C)(C)C)CC4)c3)oc2c1`, in series [2], the solubility at 24 h came out at 0.8 µM.

As to `O=c1c(O)c(-c2ccc(O)c(O)c2)oc2cc(O)cc(O)c12` [QUERCETIN], the Activity in series [1] was found to be 2.7%; in series [4] it was 0.9%; with Caco-2, 1%. Moreover, the solubility at 24 h in series [2] was 2.3 µM.

(Values after ChEMBL document CHEMBL1140605, “Ester-based precursors to increase the bioavailability of quercetin” (J Med Chem, 2007).)
